Test results as given in ChEMBL document CHEMBL3526146, “In vitro and in vivo metabolism and pharmacokinetics of BMS-562086, a potent and orally bioavailable corticotropin-releasing factor-1 receptor antagonist” (Drug Metab Dispos, 2012).

Columns and labels:
[1] = Drug metabolism in rat hepatocytes assessed as DPH-124921 metabolite level at 25 uM after 3 hrs by LC-MS/MS analysis; assay type: ADME, cell-based, Hepatocyte
Outline: (§1)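 Hepatocytes checked for viability by trypan blue exclusion, then diluted in Krebs-Henseleit buffer to 1.0 × 10^6 cells/ml. Incubated in duplicate with 25 µM compound at 37°C for 3 h on an orbital shaker (80 rpm) under 95/5 O2/CO2. Negative control had no cells. Stopped with ice-cold acetonitrile, sonicated, centrifuged; supernatant analysed by LC/MS/MS.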

[2] = Drug metabolism in beagle dog hepatocytes assessed as DPH-124921 metabolite level at 25 uM after 3 hrs by LC-MS/MS analysis; assay type: ADME, cell-based, Canis lupus familiaris, Hepatocyte
Outline: (§2)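 Mouse, rat, dog, monkey and human hepatocytes (trypan blue viability checked) at 1.0×10^6 cells/ml in Krebs-Henseleit buffer were incubated with 25 µM compound, in duplicate. Conditions were 37°C, 95/5 O2/CO2, orbital shaking, 3 h. 7-Ethoxycoumarin and 7-hydroxycoumarin (100 µM) served as positive controls, with a cell-free negative control. Reactions were quenched with ice-cold acetonitrile, then sonicated and centrifuged; supernatants were analysed by LC/MS/MS.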

[3] = Drug metabolism in cynomolgus monkey cryopreserved hepatocytes assessed as DPH-124921 metabolite level at 25 uM after 3 hrs by LC-MS/MS analysis; assay type: ADME, cell-based, Macaca fascicularis, Hepatocyte; outline: as §2
[4] = Drug metabolism in human cryopreserved hepatocytes assessed as DPH-124921 metabolite level at 25 uM after 3 hrs by LC-MS/MS analysis; assay type: ADME, cell-based, Hepatocyte; outline: as §1
[5] = Drug metabolism in mouse hepatocytes assessed as BMS-572273 metabolite level at 25 uM after 3 hrs by LC-MS/MS analysis; assay type: ADME, cell-based, Hepatocyte; outline: as §1
[6] = Drug metabolism in rat hepatocytes assessed as BMS-572273 metabolite level at 25 uM after 3 hrs by LC-MS/MS analysis; assay type: ADME, cell-based, Hepatocyte; outline: as §1
[7] = Drug metabolism in beagle dog hepatocytes assessed as BMS-572273 metabolite level at 25 uM after 3 hrs by LC-MS/MS analysis; assay type: ADME, cell-based, Canis lupus familiaris, Hepatocyte; outline: as §2
Liver microsome [8] = test: Drug metabolism in dog liver microsomes at 100 uM after 1 hr in presence of NADPH; assay type: ADME, Canis lupus familiaris
Outline: (§3)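 Liver microsomes (1 mg/ml protein) in 100 mM phosphate buffer with 100 µM test compound. Reaction started by adding NADPH (1 mM), then run at 37°C for 1 h in a shaking water bath, in duplicate. Controls lacked microsomal protein or NADPH; 7-ethoxycoumarin (100 µM) was the positive control. Metabolites identified by LC/MS/MS.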

[9] = Drug metabolism in cynomolgus monkey liver microsomes at 100 uM after 1 hr in presence of NADPH; assay type: ADME, Macaca fascicularis
Outline: (§4)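 Mouse, rat, dog, monkey and human liver microsomes (1 mg/ml protein) were incubated with 100 µM compound in 100 mM phosphate buffer. Reactions were started with 1 mM NADPH and run 1 h at 37°C in duplicate. Controls lacked protein or NADPH, plus a 7-ethoxycoumarin (100 µM) positive control. Metabolites were identified by LC/MS/MS.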

Liver microsome [10] = test: Drug metabolism in human liver microsomes at 100 uM after 1 hr in presence of NADPH; assay type: ADME; outline: as §3
Liver microsome [11] = test: Drug metabolism in rat liver microsomes assessed as DPH-123554 metabolite level at 100 uM after 1 hr in presence of NADPH; assay type: ADME; outline: as §3
Liver microsome [12] = test: Drug metabolism in beagle dog liver microsomes assessed as DPH-123554 metabolite level at 100 uM after 1 hr in presence of NADPH; assay type: ADME, Canis lupus familiaris; outline: as §4
[13] = Drug metabolism in cynomolgus monkey liver microsomes assessed as DPH-123554 metabolite level at 100 uM after 1 hr in presence of NADPH; assay type: ADME, Macaca fascicularis; outline: as §4
Liver microsome [14] = test: Drug metabolism in human liver microsomes assessed as DPH-123554 metabolite level at 100 uM after 1 hr in presence of NADPH; assay type: ADME; outline: as §3
Liver microsome [15] = test: Drug metabolism in dog liver microsomes assessed as DPH-124921 metabolite level at 100 uM after 1 hr in presence of NADPH; assay type: ADME, Canis lupus familiaris; outline: as §4
Liver microsome [16] = test: Drug metabolism in human liver microsomes assessed as DPH-124921 metabolite level at 100 uM after 1 hr in presence of NADPH; assay type: ADME; outline: as §3
Liver microsome [17] = test: Drug metabolism in rat liver microsomes assessed as BMS-572273 metabolite level at 100 uM after 1 hr in presence of NADPH; assay type: ADME; outline: as §3
[18] = Drug metabolism in cynomolgus monkey liver microsomes assessed as BMS-572273 metabolite level at 100 uM after 1 hr in presence of NADPH; assay type: ADME, Macaca fascicularis; outline: as §4
Liver microsome [19] = test: Drug metabolism in human liver microsomes assessed as BMS-572273 metabolite level at 100 uM after 1 hr in presence of NADPH; assay type: ADME; outline: as §3
Hepatocyte [20] = test: Detection of compound level in rat hepatocytes treated with 25 uM of BMS-562086 after 3 hrs by LC-MS/MS analysis; assay type: ADME, cell-based; outline: as §2
[21] = Detection of compound level in beagle dog hepatocytes treated with 25 uM of BMS-562086 after 3 hrs by LC-MS/MS analysis; assay type: ADME, cell-based, Canis lupus familiaris, Hepatocyte; outline: as §2
[22] = Detection of compound level in cynomolgus monkey cryopreserved hepatocytes treated with 25 uM of BMS-562086 after 3 hrs by LC-MS/MS analysis; assay type: ADME, cell-based, Macaca fascicularis, Hepatocyte; outline: as §2
[23] = Retention time of the compound by HPLC method; assay type: physicochemical
Hepatocyte [24] = test: Detection of compound level in human cryopreserved hepatocytes treated with 25 uM of BMS-562086 after 3 hrs by LC-MS/MS analysis; assay type: ADME, cell-based; outline: as §2
[25] = Drug metabolism in mouse hepatocytes at 25 uM after 3 hrs by LC-MS/MS analysis; assay type: ADME, cell-based, Hepatocyte; outline: as §1
[26] = Drug metabolism in rat hepatocytes at 25 uM after 3 hrs by LC-MS/MS analysis; assay type: ADME, cell-based, Hepatocyte; outline: as §1
[27] = Drug metabolism in beagle dog hepatocytes at 25 uM after 3 hrs by LC-MS/MS analysis; assay type: ADME, cell-based, Canis lupus familiaris, Hepatocyte; outline: as §2
[28] = Drug metabolism in human cryopreserved hepatocytes at 25 uM after 3 hrs by LC-MS/MS analysis; assay type: ADME, cell-based, Hepatocyte; outline: as §1
[29] = Drug metabolism in rat hepatocytes assessed as DPH-123554 metabolite level at 25 uM after 3 hrs by LC-MS/MS analysis; assay type: ADME, cell-based, Hepatocyte; outline: as §1
[30] = Drug metabolism in beagle dog hepatocytes assessed as DPH-123554 metabolite level at 25 uM after 3 hrs by LC-MS/MS analysis; assay type: ADME, cell-based, Canis lupus familiaris, Hepatocyte; outline: as §2
[31] = Drug metabolism in human cryopreserved hepatocytes assessed as DPH-123554 metabolite level at 25 uM after 3 hrs by LC-MS/MS analysis; assay type: ADME, cell-based, Hepatocyte; outline: as §1
[32] = Drug metabolism in mouse hepatocytes assessed as DPH-124921 metabolite level at 25 uM after 3 hrs by LC-MS/MS analysis; assay type: ADME, cell-based, Hepatocyte; outline: as §1
[33] = Detection of compound level in mouse liver microsomes treated with BMS-562086 by LC-MS/MS analysis
Liver microsome [34] = test: Detection of compound level in rat liver microsomes treated with 100 uM of BMS-562086 after 1 hr by LC-MS/MS analysis
Liver microsome [35] = test: Detection of compound level in beagle dog liver microsomes treated with 100 uM of BMS-562086 after 1 hr by LC-MS/MS analysis

Row | SMILES | Drug metabolism [1] | Drug metabolism [2] | Drug metabolism [3] | Drug metabolism [4] | Drug metabolism [5] | Drug metabolism [6] | Drug metabolism [7] | Drug metabolism (Liver microsome [8]) | Drug metabolism [9] | Drug metabolism (Liver microsome [10]) | Drug metabolism (Liver microsome [11]) | Drug metabolism (Liver microsome [12]) | Drug metabolism [13] | Drug metabolism (Liver microsome [14]) | Drug metabolism (Liver microsome [15]) | Drug metabolism (Liver microsome [16]) | Drug metabolism (Liver microsome [17]) | Drug metabolism [18] | Drug metabolism (Liver microsome [19]) | Drug metabolism (Hepatocyte [20]) | further results
1 | CC[C@@H](C)Nc1nc(C)nc2c(-c3ccc(OC)nc3C)c(C)nn12 [PEXACERFONT] | metabolite_detected | metabolite_detected | metabolite_detected | metabolite_detected | metabolite_detected | metabolite_detected | metabolite_detected | metabolite_detected | metabolite_detected | metabolite_detected | metabolite_detected | metabolite_detected | metabolite_detected | metabolite_detected | metabolite_detected | metabolite_detected | metabolite_detected | metabolite_detected | metabolite_detected | metabolite_detected | Drug metabolism [21]: metabolite_detected; Drug metabolism [22]: metabolite_detected; Retention_time [23]: 52.2 min; Drug metabolism (Hepatocyte [24]): metabolite_detected; Drug metabolism [25]: metabolite_detected; Drug metabolism [26]: metabolite_detected; Drug metabolism [27]: metabolite_detected; Drug metabolism [28]: metabolite_detected; Drug metabolism [29]: metabolite_detected; Drug metabolism [30]: metabolite_detected; Drug metabolism [31]: metabolite_detected; Drug metabolism [32]: metabolite_detected; Drug metabolism [33]: metabolite_detected; Drug metabolism (Liver microsome [34]): metabolite_detected; Drug metabolism (Liver microsome [35]): metabolite_detected
2 | COc1ccc(-c2c(C)nn3c(O)nc(C)nc23)c(C)n1 | metabolite_detected | metabolite_detected | metabolite_detected | metabolite_detected | metabolite_detected | metabolite_detected | metabolite_detected | metabolite_detected | metabolite_detected | metabolite_detected | metabolite_detected | metabolite_detected | metabolite_detected | metabolite_detected | metabolite_detected | metabolite_detected | metabolite_detected | metabolite_detected | metabolite_detected | metabolite_detected | Drug metabolism [21]: metabolite_detected; Drug metabolism [22]: metabolite_detected; Retention_time [23]: 25.6 min; Drug metabolism (Hepatocyte [24]): metabolite_detected; Drug metabolism [25]: metabolite_detected; Drug metabolism [26]: metabolite_detected; Drug metabolism [27]: metabolite_detected; Drug metabolism [28]: metabolite_detected; Drug metabolism [29]: metabolite_detected; Drug metabolism [30]: metabolite_detected; Drug metabolism [31]: metabolite_detected; Drug metabolism [32]: metabolite_detected; Drug metabolism [33]: metabolite_detected; Drug metabolism (Liver microsome [34]): metabolite_detected; Drug metabolism (Liver microsome [35]): metabolite_detected
3 | COc1ccc(-c2c(C)nn3c(N)nc(C)nc23)c(C)n1 | metabolite_detected | metabolite_detected | metabolite_detected | metabolite_detected | metabolite_detected | metabolite_detected | metabolite_detected | metabolite_detected | metabolite_detected | metabolite_detected | metabolite_detected | metabolite_detected | metabolite_detected | metabolite_detected | metabolite_detected | metabolite_detected | metabolite_detected | metabolite_detected | metabolite_detected | metabolite_detected | Drug metabolism [21]: metabolite_detected; Drug metabolism [22]: metabolite_detected; Retention_time [23]: 28.5 min; Drug metabolism (Hepatocyte [24]): metabolite_detected; Drug metabolism [25]: metabolite_detected; Drug metabolism [26]: metabolite_detected; Drug metabolism [27]: metabolite_detected; Drug metabolism [28]: metabolite_detected; Drug metabolism [29]: metabolite_detected; Drug metabolism [30]: metabolite_detected; Drug metabolism [31]: metabolite_detected; Drug metabolism [32]: metabolite_detected; Drug metabolism [33]: metabolite_detected; Drug metabolism (Liver microsome [34]): metabolite_detected; Drug metabolism (Liver microsome [35]): metabolite_detected
